Drawing on ChEMBL document CHEMBL1122465, “Transport of antimicrobial agents using peptide carrier systems: anticandidal activity of m-fluorophenylalanine--peptide conjugates” (1983), this text covers MIC and Zone size for 22 compounds.

The term MIC denotes the lowest concentration found to suppress growth. Low values mean inhibition by little substance, high ones a need for much substance.

Converted amounts (≈) assume the structure as drawn. Square brackets hold non-standard residues; d marks the D form. Peptide text beside a SMILES is read from it. Phe(3-F) = N[C@@H](Cc1cccc(F)c1)C(=O)O Bounds are passed on as bounds.

Holding throughout (format): functional
Assay [1] has as its system Candida albicans. Briefly: Minimum inhibitory concentration was determined for Candida albicans strain B311, by a microtiter broth dilution assay. Summed up:
(§1)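 Twofold broth dilution in yeast carbon base medium with 200 μg/mL sodium glutamate, compounds 250 to 0.25 μg/mL. Inoculum grown in YCB-glutamate 15 h at 37 °C; final ~10⁴ cfu/mL. Incubated at 37 °C, read at 24 and 48 h for growth inhibition; MIC taken as lowest inhibiting concentration.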

In assay [2] the test system is Candida albicans. The experiment in a line: Minimum inhibitory concentration was determined for Candida albicans strain 759, by a microtiter broth dilution assay. Summed up:
as §1
(Broth dilution looks for growth in wells or tubes with falling amounts of substance.)

Assay [3] deals with Candida albicans. Briefly: Zone developed against Candida albicans, when a 6.0 ug/disc was added.
Assay [4] relates to Candida albicans. Briefly: Zone developed against Candida albicans, when a 25.0 ug/disc was added.
Assay [5] relates to Candida albicans. Briefly: Zone developed against Candida albicans, when a 12.5 ug/disc was added.
Assay [6] deals with Candida albicans. The experiment in a line: Zone developed against Candida albicans, when a 3.0 ug/disc was added.
The subject of assay [7] is Candida albicans. The experiment in a line: Zone developed against Candida albicans B-311, when a 12.5 ug/disc was added.
Assay [8] relates to Candida albicans. The experiment in a line: Zone developed against Candida albicans, when a 25.0 ug/disc was added; 25-31.

In the case of `N[C@@H](Cc1cccc(F)c1)C(=O)O`, the MIC in the assay with Candida albicans [1] and against Candida albicans [2] was greater than 250 µg/mL in each case.
For the compound `C[C@H](N)C(=O)N[C@@H](C)C(=O)N[C@@H](C)C(=O)O.C[C@H](NC(=O)[C@H](C)NC(=O)[C@@H](N)Cc1cccc(F)c1)C(=O)O`, the Zone size in the assay with Candida albicans [3], with Candida albicans [4], in the assay with Candida albicans [5] and in the assay on Candida albicans [6] was 0 mm in each case.
For `C[C@H](N)C(=O)N[C@@H](C)C(=O)N[C@@H](C)C(=O)O.C[C@H](NC(=O)[C@@H](N)Cc1cccc(F)c1)C(=O)O`, the Zone size in the assay on Candida albicans [3], in the assay with Candida albicans [4], with Candida albicans [5] and in the assay on Candida albicans [6] was 0 mm each time.
Regarding `C[C@H](NC(=O)[C@H](C)NC(=O)[C@@H](N)Cc1cccc(F)c1)C(=O)O.N[C@@H](Cc1c[nH]cn1)C(=O)O`, the Zone size in the assay with Candida albicans [7] came to 25 mm.
Take `C[C@H](N)C(=O)N[C@@H](C)C(=O)O.C[C@H](NC(=O)[C@H](C)NC(=O)[C@@H](N)Cc1cccc(F)c1)C(=O)O`: the Zone size amounted to 16 mm with Candida albicans [3], 24 mm in the assay on Candida albicans [4], 18 mm with Candida albicans [5] and 0 mm with Candida albicans [6].
The matching figures for `C[C@H](NC(=O)[C@@H](N)Cc1cccc(F)c1)C(=O)O.NCC(=O)N[C@@H](Cc1ccccc1)C(=O)O`: 0 mm, 0 mm, 0 mm and 0 mm.
Take `C[C@H](NC(=O)CN)C(=O)O.C[C@H](NC(=O)[C@@H](N)Cc1cccc(F)c1)C(=O)O`: the Zone size was 0 mm in the assay with Candida albicans [3], 0 mm with Candida albicans [5], 25 mm with Candida albicans [8] and 0 mm in the assay on Candida albicans [6].
In the assay with Candida albicans [7], `CC[C@H](C)[C@H](N)C(=O)O.C[C@H](NC(=O)[C@H](C)NC(=O)[C@@H](N)Cc1cccc(F)c1)C(=O)O` yielded a Zone size of 27 mm.
The compound `C[C@H](NC(=O)[C@H](C)NC(=O)[C@@H](N)Cc1cccc(F)c1)C(=O)O.N[C@@H](CC(=O)O)C(=O)O` registered a Zone size with Candida albicans [7] of 26 mm.
On to `C[C@H](NC(=O)[C@H](C)NC(=O)[C@@H](N)Cc1cccc(F)c1)C(=O)O.NCC(=O)N[C@@H](Cc1ccccc1)C(=O)O`, for which the Zone size with Candida albicans [3], with Candida albicans [4], in the assay on Candida albicans [5] and in the assay on Candida albicans [6] was 0 mm in each case.
Consider `C[C@H](NC(=O)CN)C(=O)O.C[C@H](NC(=O)[C@H](C)NC(=O)[C@@H](N)Cc1cccc(F)c1)C(=O)O`, for which the Zone size with Candida albicans [3] was 0 mm; with Candida albicans [4] it was 25 mm; with Candida albicans [5], 18 mm; in the assay on Candida albicans [6], 0 mm.
As for `C[C@H](N)C(=O)N[C@@H](C)C(=O)O.C[C@H](NC(=O)[C@@H](N)Cc1cccc(F)c1)C(=O)O`, the Zone size with Candida albicans [3], with Candida albicans [4], with Candida albicans [5] and with Candida albicans [6] was 0 mm each time.
For `C[C@H](NC(=O)[C@H](C)NC(=O)[C@@H](N)Cc1cccc(F)c1)C(=O)O.N[C@@H](Cc1c[nH]c2ccccc12)C(=O)O`, the Zone size with Candida albicans [7] came to 24 mm.
`C[C@H](NC(=O)[C@H](C)NC(=O)[C@@H](N)Cc1cccc(F)c1)C(=O)O.N[C@@H](Cc1ccccc1)C(=O)O` had a Zone size in the assay on Candida albicans [7] of 0 mm.
As to `C[C@H](NC(=O)[C@H](N)Cc1cccc(F)c1)C(=O)O`, the MIC in the assay with Candida albicans [1] and with Candida albicans [2] was greater than 200 µg/mL in each case.
Compound `C[C@H](NC(=O)[C@H](C)NC(=O)[C@@H](N)Cc1cccc(F)c1)C(=O)O.O=C(O)[C@@H]1CCCN1` came in with a Zone size with Candida albicans [7] of 27 mm.
For the compound `CSCC[C@H](NC(=O)[C@H](CCSC)NC(=O)[C@H](N)Cc1cccc(F)c1)C(=O)O`, the MIC against Candida albicans [1] and against Candida albicans [2] was greater than 250 µg/mL throughout.
As for `CSCC[C@H](NC(=O)[C@H](CCSC)NC(=O)[C@@H](N)Cc1cccc(F)c1)C(=O)O`, the MIC in the assay with Candida albicans [1] came out at 8 µg/mL (≈ 18 µM); in the assay on Candida albicans [2], 63 µg/mL (≈ 141 µM).
For the compound `C[C@H](NC(=O)[C@@H](N)Cc1cccc(F)c1)C(=O)O`, the MIC with Candida albicans [1] stood at 2 µg/mL (≈ 7.87 µM); in the assay on Candida albicans [2] it was 4 µg/mL (≈ 15.7 µM).
With `C[C@H](NC(=O)[C@H](C)NC(=O)[C@H](N)Cc1cccc(F)c1)C(=O)O`, the MIC against Candida albicans [1] and in the assay with Candida albicans [2] was greater than 250 µg/mL each time.
In the case of `C[C@H](NC(=O)[C@H](C)NC(=O)[C@@H](N)Cc1cccc(F)c1)C(=O)O`, the MIC with Candida albicans [1] was found to be 0.5 µg/mL (≈ 1.54 µM); in the assay with Candida albicans [2], 2 µg/mL (≈ 6.15 µM). This compound also had a Zone size in the assay on Candida albicans [7] of 24 mm.
As to `C[C@H](N)C(=O)N[C@@H](C)C(=O)N[C@@H](Cc1cccc(F)c1)C(=O)O` (H-Ala-Ala-[Phe(3-F)]-OH), the figures for the MIC in the assay on Candida albicans [1] and against Candida albicans [2] were 2 µg/mL (≈ 6.15 µM) and 63 µg/mL (≈ 194 µM), respectively.
